Laboratory results: ChEMBL document CHEMBL4732220, “Design, synthesis and biological evaluation of mono- and bisquinoline methanamine derivatives as potential antiplasmodial agents” (Bioorg Med Chem Lett, 2021)

Key:
Plasmodium falciparum [1] = experiment: Antimalarial activity against synchronized ring stage chloroquine-sensitive Plasmodium falciparum assessed as parasite growth inhibition incubated for 48 hrs in presence of 10% human plasma by hypoxanthine assay; type: functional, organism-based
[2] = Cytotoxicity against human HeLa cells assessed as cell viability at 20 uM relative to control; type: cell-based; conditions: read-out: Activity
Method in brief: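 Mammalian HeLa cells incubated with test compound at a single 20 µM concentration. Read-out is the percentage of viable cells remaining after incubation.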

Plasmodium falciparum [3] = experiment: Antiplasmodial activity against chloroquine-sensitive Plasmodium falciparum 3D7 assessed as parasite growth inhibition; type: functional, organism-based
Method in brief: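 In vitro growth inhibition of P. falciparum 3D7. IC50 reported in µM, with 20 µM as the highest concentration tested.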

SMILES	IC50 (Plasmodium falciparum [1]) [µM]	viability at 20 µM [2] [%]	IC50 (Plasmodium falciparum [3]) [µM]
Clc1ccc2nc(Cl)c(CN(c3ccccc3)c3nnc(-c4ccccc4)o3)cc2c1	0.089	–	–
COc1nc2ccccc2cc1CN(Cc1ccccn1)Cc1cc2ccccc2nc1OC	–	89	3.5
COc1ccc2nc(Cl)c(CN(Cc3cccs3)Cc3cc4c(C)cc(C)cc4nc3OC)cc2c1	–	85.4	> 20
COc1nc2ccc(C)cc2cc1CN(Cc1ccccn1)Cc1cc2cc(C)ccc2nc1OC	–	93.3	> 20
COc1nc2ccccc2cc1CNCc1cccnc1	–	89.9	13.4
COc1ccc2nc(OC)c(CN(Cc3ccccn3)Cc3cc4cc(OC)ccc4nc3OC)cc2c1	–	79.5	3.4
COc1nc2cc(C)cc(C)c2cc1CN(Cc1cccs1)Cc1cc2cc(C)ccc2nc1Cl	–	86	> 20
Clc1nc2ccccc2cc1CNCc1ccncc1	–	73.7	2.3
COc1nc2cc(C)cc(C)c2cc1CN(Cc1ccccn1)Cc1cc2c(C)cc(C)cc2nc1OC	–	90.1	2.8
COc1nc2cc(C)cc(C)c2cc1CNCc1ccccn1	–	56.7	0.23
COc1nc2ccc(C)cc2cc1CN(Cc1cccs1)Cc1cc2cc(C)ccc2nc1Cl	–	87.9	12.6
COc1nc2cc(C)cc(C)c2cc1CNCc1cccs1	–	87.5	> 20
COc1nc2ccc(Cl)cc2cc1CNCc1cccnc1	–	100	16.8
COc1ccc2nc(OC)c(CN(Cc3cccs3)Cc3cc4cc(C)ccc4nc3Cl)cc2c1	–	99.2	0.93
COc1nc2ccccc2cc1CNCc1ccccn1	–	44.3	1.4
COc1nc2ccc(F)cc2cc1CNCc1cccs1	–	93.5	> 20
COc1nc2ccc(C)cc2cc1CNCc1cccs1	–	99.7	> 20
COc1nc2ccccc2cc1CNCc1cccs1	–	89.9	> 20
C=C[C@H]1CN2CC[C@H]1C[C@H]2[C@H](O)c1ccnc2ccc(OC)cc12 [QUININE]	0.826	–	–
COc1nc2ccc(C)cc2cc1CNCc1cccnc1	–	99.5	13.4
COc1ccc2nc(Cl)c(CN(Cc3cccs3)Cc3cc4cc(C)ccc4nc3OC)cc2c1	–	103	13.4

SMILES	IC50 (Plasmodium falciparum [1]) [µM]	viability at 20 µM [2] [%]	IC50 (Plasmodium falciparum [3]) [µM]
COc1ccc2nc(OC)c(CNCc3cccnc3)cc2c1	–	100	12.8
COc1nc2ccc(F)cc2cc1CNCc1cccnc1	–	97.2	17.9
COc1nc2ccccc2cc1CNCc1ccco1	–	88.9	> 20
COc1nc2cc(C)cc(C)c2cc1CNCc1ccncc1	–	60.7	12
Clc1nc2ccccc2cc1CNCc1ccccn1	–	65.6	> 20
Cc1ccc2nc(Cl)c(CN(Cc3cccnc3)Cc3cc4c(C)cc(C)cc4nc3Cl)cc2c1	–	80.3	7.6
COc1ccc2nc(OC)c(CNCc3cccs3)cc2c1	–	93.2	> 20
Clc1nc2ccccc2cc1CN(Cc1ccccn1)Cc1cc2ccccc2nc1Cl	–	90.6	> 20
COc1nc2cc(C)cc(C)c2cc1CN(Cc1cccnc1)Cc1cc2cc(C)ccc2nc1Cl	–	77.6	12.3
Cc1ccc2nc(Cl)c(CN(Cc3ccccn3)Cc3cc4cc(C)ccc4nc3Cl)cc2c1	–	93	> 20
COc1nc2ccccc2cc1CNCc1ccncc1	–	69.9	2.1
COc1ccc2nc(Cl)c(CN(Cc3ccccn3)Cc3cc4cc(OC)ccc4nc3Cl)cc2c1	–	83.8	> 20
Cc1cc(C)c2cc(CNCc3cccnc3)c(Cl)nc2c1	–	77.2	> 20
COc1nc2ccc(F)cc2cc1CN(Cc1cccs1)Cc1cc2cc(C)ccc2nc1Cl	–	95.2	11.3
Fc1ccc2nc(Cl)c(CN(Cc3ccccn3)Cc3cc4cc(F)ccc4nc3Cl)cc2c1	–	98.7	9.8
COc1nc2ccccc2cc1CN(Cc1ccco1)Cc1cc2cc(C)ccc2nc1Cl	–	84.4	12.8
COc1nc2cc(C)cc(C)c2cc1CNCc1cccnc1	–	76.7	> 20
COc1nc2ccccc2cc1CN(Cc1ccccn1)Cc1cc2ccccc2nc1Cl	–	89.9	> 20
Oc1ccc2nc(Cl)c(CN(Cc3ccccn3)Cc3cc4cc(O)ccc4nc3Cl)cc2c1	–	88.8	2.5
COc1nc2ccccc2cc1CN(Cc1cccnc1)Cc1cc2cc(C)ccc2nc1Cl	–	98.3	9.8
COc1nc2ccc(F)cc2cc1CN(Cc1cccnc1)Cc1cc2cc(C)ccc2nc1Cl	–	92.6	9.6
